High-throughput results: PubChem BioAssay, Sanford-Burnham Center for Chemical Genomics
LMPTP block: LMPTP (human) inhibition; P24666; hit rate 0.22% among 360,000; recombinant LMPTP-A, OMFP fluorogenic substrate, fluorescence intensity; inhibition, % at 20 µM;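 active = compounds that cut the enzyme signal by at least half of the control window in the single-dose screen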;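 note: plate controls were DMSO wells with enzyme plus substrate for no effect and substrate without enzyme for full effect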
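Test system: LMPTP-A phosphatase enzyme. Amount: LMPTP-A at 0.625 nM final in the reaction. Reagent: OMFP substrate, 400 µM final. Times: 50 min at room temperature. Signal: endpoint fluorescence intensity from OMFP dephosphorylation. Read-out basis: % inhibition. Benchmarks: no-enzyme and uninhibited controls.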
STEP inh: STEP (human) phosphatase inhibition | inhibition, % at 20 µM | recombinant STEP, OMFP fluorogenic substrate, fluorescence | P54829 | hit rate 0.25% among 360,000;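 active = inhibition at 20 µM, scaled per plate between control wells, above about 37%, limit read from the data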;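 note: 0% = DMSO with enzyme and substrate and 100% = substrate only without enzyme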
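Test system: STEP tyrosine phosphatase / Reagent: OMFP at 25 µM / Doses: 20 µM, 1% DMSO / Read-out: percent inhibition scaled to no-enzyme and uninhibited-enzyme controls, plate-pattern corrected / Detection: FITC-channel fluorescence of OMFP product / Medium: Bis-Tris buffer pH 6.0, 2.5 mM DTT, 0.005% Tween 20 / Schedule: 20 min at room temperature, dark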
Scp-1 inhibitor: blocks human Scp-1 phosphatase activity; Q9GZU7; Recombinant Scp1, phosphopeptide, malachite green phosphate absorbance; inhibition, % at 20 µM; hit rate 0.88% among 340,000; AID 493091;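 active = inhibition above about 50% at 20 µM, limit read from the data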;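 note: plate controls were DMSO wells with enzyme for no effect and wells lacking enzyme for full effect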
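Test system – truncated SCP-1 phosphatase (76-261aa) · Reagent – Phosphorylated 17-residue peptide substrate · Incubation – 45 min room-temperature reaction, 5 min colour, 30 min stabiliser · Detection – colorimetric phosphate reagent with accelerator and stabiliser, absorbance at 630 nm · Measure – % inhibition at 20 µM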
DNMT1 block: blocks human DNA methyltransferase DNMT1; inhibition (reported as % activation of signal), % at 10 µM; P26358; DNMT1 molecular beacon, Hinp1I cleavage, fluorescence; hit rate 0.83% among 360,000; in the data active = inhibition above about 50%
SUMO1-SIM PPI: alters human SUMO1 binding to SIM partners. SUMO1 binding to a labelled peptide, TR-FRET, 1 h. hit rate 0.33% among 360,000. inhibition, % at 20 µM. P63165. AID 602429; in the data active = inhibition above about 37%
Numbers without * were called inactive; nt = not tested or not shown. In the library only some 1.7% were active in any assay of this set; here they are far more common.

SMILES	LMPTP block	STEP inh	Scp-1 inhibitor	DNMT1 block	SUMO1-SIM PPI
Cc1nn(C)cc1CN(C)C(=O)C1CCC(=O)N(CCc2cccc(F)c2)C1 (centres undefined)	-1	-1	nt	0	0
O=C(Nc1nccs1)c1cc(Cl)nc2ccccc12	-3	-2	-1	0	-8
Oc1ccc(C=NNC(=S)Nc2ccc(F)cc2)c(O)c1	1	-5	-10	-5	53*
Nc1ccc(C(=O)N/N=C\c2cc(N=Nc3cccc4ccccc34)ccc2O)cc1	4	10	38	44	65*
CC(C(=O)Nc1ccc(C#N)cc1)N(C)CC(=O)N(C)c1c(N)n(Cc2ccccc2)c(=O)[nH]c1=O (centres undefined)	-1	-4	-10	4	46*
O=c1[nH][nH]c(=S)n1C1CCCCC1	nt	nt	72*	nt	nt
O=C(NCc1ccc2c(c1)OCO2)OCc1ccccc1	-2	nt	nt	nt	-1
Cc1cccc(NC(=O)c2nc[nH]c2C(=O)NCCN(CCNC(=O)c2[nH]cnc2C(=O)Nc2cccc(C)c2)CCNC(=O)c2[nH]cnc2C(=O)Nc2cccc(C)c2)c1	1	-2	2	-12	-6
Cc1cccc(C(=O)NCC(=O)N2CCC2)c1	-1	-2	0	-1	-2
COc1ccc(N2C(=O)C(Cl)=C(N3CCCC3)C2=O)cc1	-1	6	6	8	-29
COc1ccccc1-n1c2nc3ccccc3nc2c2c(=O)n(-c3cc(C)cc(C)c3)cnc21	2	3	6	-2	-26
CN(C)CCCN=c1cc(-c2ccccc2)oc2ccc(Cl)cc12	-6	0	-5	52*	-5
O=C(CCCN1C(=O)/C(=C/c2ccccc2)SC1=S)Nc1ccc(C(=O)O)c(O)c1	3	0	-8	-1	-24
Cc1ccccc1NC(=O)CSc1nnc(-c2ccco2)c(-c2ccco2)n1	29	6	68*	106*	27
COc1cccc(CN2CC(C(=O)NCCN3CCOCC3)CCC2=O)c1 (centres undefined)	-2	1	-5	0	1
CC(C)NC(=O)N(C)C[C@@H]1OCc2cn(nn2)CCCC(=O)N([C@H](C)CO)C[C@H]1C	0	-4	nt	7	9
O=C(N/N=C/c1ccccc1)c1c(O)c2ccccc2[nH]c1=O	-1	0	-10	1	-2
O=C(NCc1cccnc1)C(=O)C1C(=O)Nc2ccccc21 (centres undefined)	0	0	6	-2	-9
c1ccc(CSc2nnc(-c3ccco3)o2)cc1	0	0	-10	4	44*
CCn1c(CNC(=O)COc2ccc(C(C)C)cc2)nnc1SCC(=O)Nc1ccc(F)cc1	0	-1	-5	1	-3
C[C@@H]1CN([C@@H](C)CO)C(=O)c2cccc(NS(C)(=O)=O)c2O[C@H]1CN(C)Cc1ccc(C(=O)O)cc1	-1	3	-8	0	-3
COC(=O)c1ccccc1NC(=O)c1noc2c1CCCC2	1	-1	-11	-3	1
C/C(=N/NC(=O)CNC(=O)CCc1ccccc1)c1ccc(Cl)c(Cl)c1	1	0	-11	2	-7
Cc1cc2[nH]c3c(c[n+](C)c4ccccc34)c2cc1C	73*	5	36	28	-4
O=C(CCNC(=O)c1ccc(Cl)cc1)Nc1cccc(S(=O)(=O)N2CCCCCC2)c1	2	2	-5	-2	3
SMILES	LMPTP block	STEP inh	Scp-1 inhibitor	DNMT1 block	SUMO1-SIM PPI
COc1ccc2c(c1)C(=O)N1[C@H]3c4cc(Br)ccc4OC[C@@H]3[C@H](c3ccccc3)[C@]1(C)C(=O)N2	0	1	-10	-3	2
Cn1c(=O)n(C)c2cc(/C=N/NC(=O)c3cc4cc(Br)ccc4o3)ccc21	0	9	26	-10	60*
COc1ccc(C(=O)COc2ccc(C(C)=O)cc2OC)cc1OC	-1	-2	-5	2	-2
Cc1nc(-c2ccccc2)sc1-c1nc(-c2ccncc2)ncc1S(=O)(=O)c1ccccc1	6	0	12	-4	47*
O=C(NCc1ccco1)c1cccc2c1C(=O)c1ccc(/C=C/c3ccccc3)cc1S2(=O)=O	5	-2	75*	13	-10
O=C(NCCS(=O)(=O)c1ccc(Br)cc1)c1c(F)cccc1F	2	-1	-10	0	3
N#C/C(=C\c1ccc(-c2ccc(C(=O)O)cc2)o1)c1nc2ccccc2[nH]1	8	60*	57*	-1	3
O=C(NNC(=O)c1cc2cc(Br)ccc2oc1=O)c1ccc(O)cc1O	54*	49*	60*	4	-17
O=C(O)CCN1C(=O)/C(=C\c2ccc(-c3nc4ccccc4s3)o2)SC1=S	41	79*	63*	109*	87*
COc1ccc(C(=O)Nc2ccc(C(=O)Nc3nccs3)cc2)cc1[N+](=O)[O-]	3	0	-8	-8	54*
COc1ccc2c3c([nH]c2c1)C(C)N(C(C)=O)CC3 (centres undefined)	1	-2	-11	0	0
Fc1cccc2sc(Nc3nnc(-c4ccccc4)o3)nc12	32	8	51*	-1	12
CCCCN(C(C)=O)c1c(CC)nc2ccc(C(=O)NCc3cccs3)cn12	0	4	nt	1	6
C[C@H](O)[C@@]1(O)CC[C@H]2[C@@H]3CC[C@@H]4C[C@H](O)CC[C@]4(C)[C@H]3CC[C@@]21C	0	-6	-4	-2	7
COCCN(C(=O)COC(=O)c1cc2c(s1)CCC2)c1c(N)n(Cc2ccccc2)c(=O)[nH]c1=O	72*	96*	88*	101*	112*
O=C(COC(=O)c1ccc([N+](=O)[O-])s1)c1ccc[nH]1	1	-6	15	50*	14
COc1ccc(C(=O)N2CCC2(C)C(=O)NC(C)C)cc1 (centres undefined)	0	1	nt	3	-5
Cc1cc(=O)oc2cc(OCC(=O)NCCCN3CCOCC3)ccc12	-1	1	-3	0	40*
CN(C)S(=O)(=O)c1cccc(-n2sc3ccccc3c2=O)c1	-1	0	99*	2	4
CCOC(=O)[C@]12CCCC=C1N(Cc1ccco1)C(=O)[C@H](CC(=O)N1CCCCC1)C2	-3	nt	nt	nt	1
O=C1c2ccccc2[C@@H]2C[C@@H](O)[C@H](Nc3cccc(Cl)n3)CCN12	-2	4	4	1	-1
COc1ccc(/C=N\NC(=O)c2cc(O)c(O)c(O)c2)cc1COc1ccc(C(=O)OCC(C)C)cc1	12	6	51*	-14	16
O=C(OCC(=O)N1CCN(C(=O)c2ccco2)CC1)c1cc(-c2cccc(Br)c2)nc2ccccc12	7	1	-8	-16	-18
